High-throughput results: PubChem, Sanford-Burnham Center for Chemical Genomics
STEP block: inhibitors of human striatal-enriched phosphatase STEP | recombinant STEP, OMFP fluorogenic substrate, fluorescence | inhibition, % at 20 µM | 360,000 tested, 0.25% active | AID 588621;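 active = inhibition at 20 µM, scaled per plate between control wells, above about 37%, limit read from the data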;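 note: 0% = DMSO with enzyme and substrate and 100% = substrate only without enzyme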
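Assay system: isolated STEP enzyme. Buffer or medium: pH 6.0 Bis-Tris with DTT and Tween 20. Also added: fluorogenic phosphatase substrate OMFP at 25 µM final. Dosing: 20 µM, 1% DMSO. Timing: 20 min reaction, room temperature, in the dark. Measured by: fluorescence intensity, excitation 480 nm, emission 540 nm. Evaluation: normalized % inhibition.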
DNMT1 block: blocks human DNA methyltransferase DNMT1; DNMT1 molecular beacon, Hinp1I cleavage, fluorescence; P26358; AID 588458; inhibition (reported as % activation of signal), % at 10 µM; 360,000 tested, 0.83% active; in the data active = inhibition above about 50%
Scp-1 inhibitor: blocks human Scp-1 phosphatase activity | Recombinant Scp1, phosphopeptide, malachite green phosphate absorbance | AID 493091 | Q9GZU7 | inhibition, % at 20 µM | 340,000 tested, 0.88% active;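 active = inhibition above about 50% at 20 µM, limit read from the data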;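 note: plate controls were DMSO wells with enzyme for no effect and wells lacking enzyme for full effect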
Target sequence (Q9GZU7 76-261 limits assumed): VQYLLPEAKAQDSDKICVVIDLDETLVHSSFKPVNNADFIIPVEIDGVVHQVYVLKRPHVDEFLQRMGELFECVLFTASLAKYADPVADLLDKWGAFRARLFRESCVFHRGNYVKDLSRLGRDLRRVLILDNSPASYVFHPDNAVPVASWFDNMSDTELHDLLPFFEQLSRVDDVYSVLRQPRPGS
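System: SCP-1 catalytic domain; Reagent: Phospho 17-mer peptide substrate; Doses: one concentration, 20 µM, with 1.0% DMSO; Incubation: 45 min room-temperature reaction, 5 min colour, 30 min stabiliser; Signal: Phosphate-binding colour reagent, absorbance read at 630 nm.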
SUMO1 PPI mod: SUMO1-SIM interaction modulation; P63165; SUMO1 binding to a labelled peptide, TR-FRET, 1 h; inhibition, % at 20 µM; 360,000 tested, 0.33% active; AID 602429; in the data active = inhibition above about 37%
Target sequence (P63165 whole entry, looked up): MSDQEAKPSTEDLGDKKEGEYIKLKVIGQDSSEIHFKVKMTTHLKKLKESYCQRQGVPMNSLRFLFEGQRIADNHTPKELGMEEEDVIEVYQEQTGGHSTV
LMPTP inh: LMPTP (human) inhibition. recombinant LMPTP-A, OMFP fluorogenic substrate, fluorescence intensity. inhibition, % at 20 µM. AID 651560. P24666. 360,000 tested, 0.22% active;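 active = compounds that cut the enzyme signal by at least half of the control window in the single-dose screen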;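 note: plate controls were DMSO wells with enzyme plus substrate for no effect and substrate without enzyme for full effect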
Target sequence (P24666 whole entry, looked up): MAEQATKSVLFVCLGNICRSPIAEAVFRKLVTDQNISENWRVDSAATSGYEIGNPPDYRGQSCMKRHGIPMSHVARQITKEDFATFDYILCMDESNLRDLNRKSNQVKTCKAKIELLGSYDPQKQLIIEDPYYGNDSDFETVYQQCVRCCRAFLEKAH
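Assay system: LMPTP-A enzyme. Input: 0.625 nM LMPTP-A final. Probe or stimulus: 400 µM OMFP. Compound dosing: single 20 µM dose. Schedule: 50 min dark incubation at room temperature. Detection: fluorescence intensity of OMFP turnover product. Read-out: percent inhibition versus substrate-only and uninhibited controls. Benchmarks: no-enzyme low control, uninhibited high control.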
Scp1 confirm: Scp-1 (human) inhibition, single-dose confirmed | shares compounds with Scp-1 inhibitor | recombinant SCP-1 catalytic domain, phosphate release, malachite green absorbance | inhibition, % at 20 µM | 2,500 tested, 61% active | AID 540281;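 note: plate controls were DMSO with enzyme for no effect and buffer wells lacking enzyme for full effect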
MG interference: colorimetric interference in Scp-1 counter-screen; apparent inhibition (interference), % at 20 µM; AID 540313; shares compounds with Scp-1 inhibitor; Colorimetric interference counterscreen, malachite green absorbance 630 nm; 2,500 tested, under 10 active;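 note: compounds added after enzyme reaction finished so only phosphate colour detection is probed; plate controls were DMSO wells with completed Scp-1 reaction for no effect and substrate wells lacking enzyme for full effect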
Scp-1 Tm shift: validation of human Scp-1 inhibitors by thermal shift binding. shares compounds with Scp-1 inhibitor. Recombinant SCP1, Sypro Orange thermal shift Tm. thermal shift relative to vanadate control, % at 40 µM. 1,500 tested, 25% active. AID 540329;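 active = substances whose mean melting-temperature shift, as a percentage of the reference inhibitor's shift, reaches about 5.3%, limit read from the data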;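 note: 0% = Tm of DMSO wells and 100% = Tm with sodium orthovanadate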
The depositor's hits bear a star. Shown are actives, neighbours in structure and some others; about 1.7% of the full set was active somewhere.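 Rule for the calls, unless noted: active = inhibition of at least 30% at 20 µM; inactive = the rest.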

O=C(NC1CCSC1=O)c1cccc(C(=O)NC2CCSC2=O)c1 (configuration not stated) was read as STEP block 0, DNMT1 block 3, Scp-1 inhibitor 95*, SUMO1 PPI mod 1, LMPTP inh 8, Scp1 confirm 65*, MG interference -18 and Scp-1 Tm shift 3.
For O=C(COc1ccc(OCc2ccccc2)cc1)NC1CCOC1=O (configuration not stated) the results were STEP block -1, DNMT1 block -2, Scp-1 inhibitor 85*, SUMO1 PPI mod 2, LMPTP inh -2, Scp1 confirm -19 and MG interference -19.
`Cc1ccc(C)c(S(=O)(=O)N2CCN(C(=O)CCCc3c[nH]c4ccccc34)CC2)c1` gave STEP block 3, DNMT1 block -5, Scp-1 inhibitor -6, SUMO1 PPI mod 6 and LMPTP inh 5.
For Cc1ccc(-n2ncc(-c3n[nH]c(=S)o3)c2N)cc1C the results were STEP block 0, DNMT1 block -1, SUMO1 PPI mod 6 and LMPTP inh -1.
COc1ccccc1NS(=O)(=O)c1ccc2[nH]c(=S)oc2c1 was read as STEP block -5, DNMT1 block 7, Scp-1 inhibitor 59*, SUMO1 PPI mod 12, LMPTP inh 1, Scp1 confirm -7 and MG interference -12.
`Nc1nccc(SCc2ccc(Cl)cc2Cl)n1` gave STEP block -2, DNMT1 block -9, Scp-1 inhibitor -2, SUMO1 PPI mod 4 and LMPTP inh 0.
Screening C=CCN(CC=C)Cc1cc(=O)oc2ccc3ccccc3c12 returned STEP block 3, DNMT1 block 1, SUMO1 PPI mod -10 and LMPTP inh 4.
`O=C(N/N=C/C(Br)=C/c1ccccc1)c1ccncc1` gave STEP block -2, DNMT1 block -5, Scp-1 inhibitor -11, SUMO1 PPI mod -28 and LMPTP inh 0.
CN(C(=O)COC(=O)c1ccc2ccccc2n1)C1CCS(=O)(=O)C1 (configuration not stated) was read as STEP block -2, DNMT1 block 1, Scp-1 inhibitor -8, SUMO1 PPI mod -8 and LMPTP inh -2.
Cc1ccc(C(c2ccc(C)c(C)c2)C(O)C2OC(=O)C(O)C2O)cc1C (configuration not stated) was read as STEP block 0, DNMT1 block 12, Scp-1 inhibitor 53*, SUMO1 PPI mod 4, LMPTP inh 3, Scp1 confirm 23 and MG interference -5.
For O=C(CCCCCNC(=O)c1ccccc1)N/N=C/c1ccco1 the results were STEP block 0, DNMT1 block 19, Scp-1 inhibitor 52*, SUMO1 PPI mod -4, LMPTP inh 0, Scp1 confirm 32*, MG interference -11 and Scp-1 Tm shift -11.
O=C(Nc1ccccn1)C(c1ccccc1)c1ccccc1 was read as STEP block 0, DNMT1 block -3, SUMO1 PPI mod -4 and LMPTP inh 0.
`COc1ccc([C@H]2CC(=O)C=C(c3ccnc4ccc(Cl)cc34)C2)cc1` gave STEP block -1, DNMT1 block -6, Scp-1 inhibitor 59*, SUMO1 PPI mod -15, LMPTP inh 2, Scp1 confirm -4 and MG interference -5.
Screening O=C(O)c1cccc2cc(-c3ccccc3)oc(=O)c12 returned STEP block 2, DNMT1 block 1, Scp-1 inhibitor -13, SUMO1 PPI mod -7 and LMPTP inh -1.
O=C(NNC(=O)c1ccc(-c2ccccc2)cc1)c1ccccc1 was read as STEP block 24, DNMT1 block 49, Scp-1 inhibitor 74*, SUMO1 PPI mod 2, LMPTP inh 31, Scp1 confirm 54*, MG interference -19 and Scp-1 Tm shift 5.7*.
`Cc1cccc(CCN2C(N(C)C)=NC[C@@H]2C)c1` gave STEP block -1, DNMT1 block 7, Scp-1 inhibitor 1, SUMO1 PPI mod 7 and LMPTP inh -3.
Screening Cc1cc(Br)ccc1NC(=O)CN(C)C(=O)Cn1c(=O)cnc2ccccc21 returned STEP block 1, DNMT1 block -1, Scp-1 inhibitor 96*, SUMO1 PPI mod 5, LMPTP inh -2, Scp1 confirm 89*, MG interference -10 and Scp-1 Tm shift -6.
CN(Cc1ccco1)S(=O)(=O)c1ccc(CN2C(=O)c3cccnc3C2=O)s1 was read as STEP block -1, DNMT1 block 1, Scp-1 inhibitor -7, SUMO1 PPI mod -18 and LMPTP inh 0.
For Cc1cc(C)c(C#N)c(Cl)n1 the results were STEP block -1, DNMT1 block 0, Scp-1 inhibitor 66*, SUMO1 PPI mod 4, LMPTP inh -1, Scp1 confirm -25 and MG interference -21.
Screening COc1ccc(N(CC(=O)NCCSCc2ccccc2C)S(=O)(=O)c2ccccc2)cc1 returned STEP block 1, DNMT1 block -2, Scp-1 inhibitor -7, SUMO1 PPI mod 1 and LMPTP inh 5.
C[C@@H]1CN[C@H](CCO)/C1=C\c1ccccc1 was read as STEP block 0, DNMT1 block -1, Scp-1 inhibitor 8, SUMO1 PPI mod -1 and LMPTP inh -1.
O=C(N/N=C/c1cc([N+](=O)[O-])ccc1Cl)c1ccc2nc[nH]c2c1 was read as STEP block 2, DNMT1 block 3, Scp-1 inhibitor 55*, SUMO1 PPI mod 19, LMPTP inh -1, Scp1 confirm 28 and MG interference -2.
Screening CC1=C(C#N)C(=O)NC(=O)/C1=C\c1ccc(-c2ccc(C)cc2[N+](=O)[O-])o1 returned STEP block 1, DNMT1 block 4, Scp-1 inhibitor 19, SUMO1 PPI mod 12 and LMPTP inh 2.
`CCc1nnc(NC(=O)CSC(=S)N2CCOCC2)s1` gave STEP block 3, DNMT1 block 1, Scp-1 inhibitor 67*, SUMO1 PPI mod 5, LMPTP inh -1, Scp1 confirm -8 and MG interference -10.
